Tested on: MS2 coat protein
Assay: apparent Kd, MS2 coat protein; higher = weaker binding; RNA-MaP array; FMN 200 µM where present
How it was run: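 Green signal was scaled to red-channel RNA signal and control-cluster median Fmax, and the apparent Kd was taken as the median of filtered per-cluster binding-curve fits. The binding series used SNAP-549-labelled MS2 coat protein from 0.7 or 1.5 nM, doubling to 3 µM, on designs transcribed by stalled E. coli RNA polymerase on Illumina sequencing-chip clusters. Each series ran without and then with constant ligand in 100 mM Tris-HCl pH 7.5, 80 mM KCl, 4 mM MgCl2, BSA, DTT, yeast tRNA and Tween-20.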

[1] = designed as: OFF switch for flavin mononucleotide, no ligand
[2] = ligand present: flavin mononucleotide, designed as: OFF switch for flavin mononucleotide
[3] = designed as: ON switch for flavin mononucleotide, no ligand
[4] = ligand present: flavin mononucleotide, designed as: ON switch for flavin mononucleotide

GAUCGAAACACUCCUUACACUACAUGAGGAUCACCCAUGUAGCAGGAUAUCAUUGCUCCUCGCUGUGAGAAGGGCUACGGGCGA
apparent Kd [1]: 7.3 nM | apparent Kd [2]: 14 nM

GAUCGCCGUGUCAGGAUAUCUUGUGUACCCACGUUAGAGAAGGGACAUGAGGAUCACCCAUGUACCCUGGUUUU
apparent Kd [1]: 17.6 nM | apparent Kd [2]: 19.2 nM

GAUCGUAUCCUAGGAUAUUCAUUAAACAUGAGGAUCACCCAUGUUAAUUUGGGAGAAGGAGGAUACGAUCAACAGCGAAAGCUG
apparent Kd [3]: 10.6 nM | apparent Kd [4]: 5.15 nM

GAUGACAUGAGGAUCACCCAUGUGAUGGUUUGAGGUGGUUACAGAAGGGACGUAUAGUGGUGUGGUCAGGAUAUGUAGAAUCUU
apparent Kd [3]: 157 nM | apparent Kd [4]: 42.1 nM

GAUUAACAUGAGGAUCACCCAUGUGAGGAUAUGGAAUGGCUCAUUGUCUGAUUUCCGUCUAGAAGGCACAUCUU
apparent Kd [1]: 46.7 nM | apparent Kd [2]: 45 nM

GAUUAUAAGUAAGGAUAUGUAUAUGAAACAUAUACAGAAGGUACAUGAGGAUCACCCAUGUUCUUGCAGCGCGAAUAUGUAAUC
apparent Kd [1]: 18.9 nM | apparent Kd [2]: 27.7 nM

GAUUGACAAGGAUAUACAUGAGGAUCACCCAUGUGCUUCAGCUAGGAGACUAGCAUUGGUAGAAGGUGUUAAUC
apparent Kd [1]: 20.3 nM | apparent Kd [2]: 68.4 nM

GAUUUAGAGCAGGAUAUCAUAGAAUUAUAUGAAUGAGAAGGGCUCACAUGAGGAUCACCCAUGUGGUCCUAGAU
apparent Kd [1]: 21.1 nM | apparent Kd [2]: 167 nM

GCAAAGCCUGACAUGAGGAUCACCCAUGUUAGAUUGUUAUGUCAGGAUAUUGUCUAGCCACUAGACAAGAAGGGAUGCUUUGCU
apparent Kd [3]: 384 nM | apparent Kd [4]: 32.9 nM

GCACAACAUGAGGAUCACCCAUGUCUCACAAACCAAGGAUAUGGGCCCGGCCAGGCCGGAUCAGAAGGUGGAAAAU
apparent Kd [3]: 312 nM | apparent Kd [4]: 143 nM

GCACGAAGCUAGAAGGGCGAUUUGCACAUGAGGAUCACCCAUGUCCAACGUAGGAUAUGGCUGGCGGGAACGCAAGGUGCGCGC
apparent Kd [3]: 330 nM | apparent Kd [4]: 37.3 nM

GCACGAGACUAAGGAUAUGGAGUGUCAACAUUAAACAUGAGGAUCACCCAUGUAAAGAGUACGAUUCAGAAGGUAGAGACGUGC
apparent Kd [3]: 59.1 nM | apparent Kd [4]: 22.8 nM

GCACGAGACUAAGGAUAUGGAGUGUCUACAUUAAACAUGAGGAUCACCCAUGUAGAGAGUAUGAUUCAGAAGGUAGAGACGUGC
apparent Kd [3]: 53.6 nM | apparent Kd [4]: 25.2 nM

GCACGGCAUGUAGGAUAUCGAGCGCCGGGCGCUCGAGAAGGACAUGAGGAUCACCCAUGUAGUCUCAGUGAGAGACUGCUGUGC
apparent Kd [1]: 18.3 nM | apparent Kd [2]: 36.2 nM

GCACUGGAUGUAGGAUAUCAGGACGAUAAGUCCUGAGAAGGACAUGAGGAUCACCCAUGUGCUCAAUAACCAGUGCAUAAUAUA
apparent Kd [1]: 14.5 nM | apparent Kd [2]: 20.3 nM

GCACUUAAGUUAGGAUAUGGAUCGGAAAACGAUCCAGAAGGAAUAUGGGAACAUGAGGAUCACCCAUGUUCCACAAACAAGUGC
apparent Kd [3]: 55.4 nM | apparent Kd [4]: 29 nM

GCAGACGUAGUGAGGAUAUGCUCUACCUCGGUAGAGCAGAAGGCACAUGAGGAUCACCCAUGUGGCUCCUCAUC
apparent Kd [1]: 15.6 nM | apparent Kd [2]: 21.9 nM

GCAGACGUGGUGAGGAUAUGCUCUACCUCGGUAGAGCAGAAGGCACAUGAGGAUCACCCAUGUGGCUCCUCAUU
apparent Kd [1]: 15.9 nM | apparent Kd [2]: 21 nM

GCAGACUUGCUGAAGGUGUUCCACAUGAGGAUCACCCAUGUCAAGGAUAUAACGCGUCCGGCCCGUUAGAAGGUGACAGUUUGC
apparent Kd [1]: 368 nM | apparent Kd [2]: 229 nM

GCAGCACAGUAUUACAUGAGGAUCACCCAUGUCGAUUGAGAUGAGGAUAUGCAUCGAAUGAAGUUGCAGAAGGCAUUGUGCUGC
apparent Kd [3]: 10.9 nM | apparent Kd [4]: 5.94 nM

GCAGCGACUGCAGGAUAUCAGCACGUGUAGUGCUGAGAAGGGCACAUGAGGAUCACCCAUGUGAUCAAUUAAUAGUCAUGCUGC
apparent Kd [1]: 7.23 nM | apparent Kd [2]: 15.9 nM

GCAGGAAAACUUGGUACAUGAGGAUCACCCAUGUAAAGCGGCAGAAGGGCGAUGUUAUGUAUAACGCAGGAUAUGCAGCGGAAU
apparent Kd [3]: 46.4 nM | apparent Kd [4]: 18.1 nM

GCAGGGUAUGAGAAGGCAUAAUUUAUCUUACCACAUGUUUACAUGAGGAUCACCCAUGUUUCCAAUGAGGAUAUCAUACCGUGC
apparent Kd [1]: 10.9 nM | apparent Kd [2]: 9.89 nM

GCAUGCAUAGCGAUAUGAUCGAGAGAUCAUGUCGCUAAAUUUAGAAGGACAUGAGGAUCACCCAUGUAGGAUAUGGGAGCAUGG
apparent Kd [3]: 76 nM | apparent Kd [4]: 12.7 nM

GCAUGGAAAGUGAGGAUAUACCACUGGAUACAGUGGUAGAAGGCACAUGAGGAUCACCCAUGUUCCUACCAUGC
apparent Kd [1]: 16.9 nM | apparent Kd [2]: 71.3 nM

GCAUUUCAGUAAGGAUAUAUAAACAUGACGAUACAUGAGGAUCACCCAUGUGUAGAAGGUACUAAUACAUAUAAUGCAAUGGUC
apparent Kd [1]: 26.6 nM | apparent Kd [2]: 21.1 nM

GCCAAUAAGAUUGGCACCGGCGCGCAGGAUAUGCUGGCCUACAUGAGGAUCACCCAUGUCUAAAUGCAGAAGGGUGAGCUGAGC
apparent Kd [3]: 444 nM | apparent Kd [4]: 82.4 nM
